Measurements as given in ChEMBL document CHEMBL5247621, “From dopamine 4 to sigma 1: Synthesis, SAR and biological characterization of a piperidine scaffold of σ1 modulators” (Eur J Med Chem, 2022).
Each block holds one molecule with its values, some of them ahead of it.

Columns and labels:
[1] = target: T1, Sigma non-opioid intracellular receptor 1 (Homo sapiens, UniProt Q99720); assay: Displacement of [3H] Pentazocine from sigma 1 receptor in HEK293 cell membrane; type: cell membranes
[2] = Plasma protein binding in human assessed as unbound fraction; type: ADME, cell-free
Method in brief: (§1)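 Plasma protein binding by equilibrium dialysis in human or mouse plasma, reported as fraction unbound (fu).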

[3] = target: T2, D(4) dopamine receptor (Homo sapiens, UniProt P21917); assay: Displacement of [3H]N-methylspiperone from D4 receptor in HEK293 cell membrane; type: cell membranes; details: read-out: Ki
T2 sequence (P21917 whole entry): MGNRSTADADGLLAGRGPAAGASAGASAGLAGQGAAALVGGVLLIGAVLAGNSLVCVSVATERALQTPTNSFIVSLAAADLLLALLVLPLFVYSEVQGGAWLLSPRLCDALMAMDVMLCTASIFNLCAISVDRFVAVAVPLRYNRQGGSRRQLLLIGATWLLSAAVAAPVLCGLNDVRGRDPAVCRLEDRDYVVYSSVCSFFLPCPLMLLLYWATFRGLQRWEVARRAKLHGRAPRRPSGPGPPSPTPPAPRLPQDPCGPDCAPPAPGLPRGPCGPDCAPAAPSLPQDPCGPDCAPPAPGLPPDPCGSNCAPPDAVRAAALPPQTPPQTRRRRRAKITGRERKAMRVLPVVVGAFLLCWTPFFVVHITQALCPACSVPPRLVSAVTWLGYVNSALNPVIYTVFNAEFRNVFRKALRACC

[4] = target: Sigma intracellular receptor 2 (Homo sapiens, UniProt Q5BJF2); assay: Displacement of [3H]DTG from sigma-2 receptor in HEK293 cell membrane assessed as inhibition constant; type: cell membranes
Chain of Sigma intracellular receptor 2 (Q5BJF2 whole entry): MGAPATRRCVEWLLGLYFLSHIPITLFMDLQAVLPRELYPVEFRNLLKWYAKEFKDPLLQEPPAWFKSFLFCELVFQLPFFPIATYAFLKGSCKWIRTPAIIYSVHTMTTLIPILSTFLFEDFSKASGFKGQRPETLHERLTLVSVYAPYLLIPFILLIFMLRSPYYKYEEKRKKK
Method in brief: (§2)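 Competitive radioligand binding in membranes harvested from HEK293 cells, with one radioligand per target: [3H]N-methylspiperone for D2, D3 and D4; [3H]SCH23390 for D1 and D5; [3H]pentazocine for σ1; [3H]DTG for σ2. Ki derived from inhibition of binding, each run in triplicate.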

[5] = target: D(1A) dopamine receptor (Homo sapiens, UniProt P21728); assay: Displacement of [3H]SCH23390 from D1 receptor in HEK293 cell membrane assessed as inhibition constant; type: cell membranes; method in brief: as §2
Chain of D(1A) dopamine receptor (P21728 whole entry): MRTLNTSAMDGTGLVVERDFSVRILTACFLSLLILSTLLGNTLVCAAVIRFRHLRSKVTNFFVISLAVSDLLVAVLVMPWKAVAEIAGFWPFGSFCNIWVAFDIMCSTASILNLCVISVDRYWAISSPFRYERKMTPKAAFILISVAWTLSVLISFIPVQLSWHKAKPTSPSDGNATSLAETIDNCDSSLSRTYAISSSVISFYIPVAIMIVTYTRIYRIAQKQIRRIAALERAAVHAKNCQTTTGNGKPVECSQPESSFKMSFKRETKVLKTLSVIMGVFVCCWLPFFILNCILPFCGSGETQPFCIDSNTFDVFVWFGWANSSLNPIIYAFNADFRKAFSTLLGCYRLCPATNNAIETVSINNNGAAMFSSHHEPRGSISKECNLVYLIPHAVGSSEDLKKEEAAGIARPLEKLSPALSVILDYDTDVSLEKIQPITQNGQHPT

[6] = target: T1, Sigma non-opioid intracellular receptor 1; assay: Binding affinity to sigma 1 receptor in human Jurkat cells; type: cell-based
[7] = target: D(1B) dopamine receptor (Homo sapiens, UniProt P21918); assay: Displacement of [3H]SCH23390 from D5 receptor in HEK293 cell membrane assessed as inhibition constant; type: cell membranes; method in brief: as §2
Chain of D(1B) dopamine receptor (P21918 whole entry): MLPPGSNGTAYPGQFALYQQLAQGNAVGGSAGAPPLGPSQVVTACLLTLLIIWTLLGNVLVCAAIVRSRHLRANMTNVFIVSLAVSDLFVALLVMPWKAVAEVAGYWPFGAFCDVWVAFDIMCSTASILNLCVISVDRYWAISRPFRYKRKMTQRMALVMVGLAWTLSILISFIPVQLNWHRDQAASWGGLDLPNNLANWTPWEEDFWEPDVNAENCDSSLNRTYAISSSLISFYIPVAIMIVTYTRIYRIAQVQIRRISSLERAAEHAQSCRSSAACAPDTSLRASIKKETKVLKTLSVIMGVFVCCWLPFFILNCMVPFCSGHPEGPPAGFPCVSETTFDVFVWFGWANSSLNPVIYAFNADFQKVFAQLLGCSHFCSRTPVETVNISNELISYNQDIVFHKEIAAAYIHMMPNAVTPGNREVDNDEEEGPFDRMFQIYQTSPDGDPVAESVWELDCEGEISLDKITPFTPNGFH

[8] = Half life in mouse plasma at 5 mg/kg, ip measured after 24 hrs; type: ADME, organism-based; details: in vivo
Method in brief: (§3)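 Discrete mouse study, single intraperitoneal dose of 5 mg/kg in 10% DMSO/10% Cremophor EL/30% PEG400/50% water. Plasma and brain concentrations followed over 24 h. Parameters estimated by non-compartmental analysis.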

[9] = Half life in mouse brain at 5 mg/kg, ip measured after 24 hrs; type: ADME, organism-based; details: in vivo; method in brief: as §3
[10] = Mean residence time in mouse plasma at 5 mg/kg, ip measured after 24 hrs; type: ADME, organism-based; details: in vivo; method in brief: as §3
[11] = Mean residence time in mouse brain at 5 mg/kg, ip measured after 24 hrs; type: ADME, organism-based; details: in vivo; method in brief: as §3
[12] = Tmax in mouse plasma at 5 mg/kg, ip measured after 24 hrs; type: ADME, organism-based; details: in vivo; method in brief: as §3
[13] = Tmax in mouse brain at 5 mg/kg, ip measured after 24 hrs; type: ADME, organism-based; details: in vivo; method in brief: as §3
[14] = Cmax in mouse plasma at 5 mg/kg, ip measured after 24 hrs; type: ADME, organism-based; parameters: dose 5 mg/kg, time 24 hrs, route ip; details: in vivo; method in brief: as §3
[15] = Cmax in mouse brain at 5 mg/kg, ip measured after 24 hrs; type: ADME, organism-based; parameters: time 24 hrs, dose 5 mg/kg, route ip; method in brief: as §3
[16] = AUC(infinity) in mouse plasma at 5 mg/kg, ip measured after 24 hrs; type: ADME, organism-based; parameters: dose 5 mg/kg, time 24 hrs, route ip; details: in vivo; method in brief: as §3
[17] = AUC(infinity) in mouse brain at 5 mg/kg, ip measured after 24 hrs; type: ADME, organism-based; parameters: dose 5 mg/kg, time 24 hrs, route ip; method in brief: as §3
[18] = Ratio of total drug concentration in mouse brain to plasma at 5 mg/kg, ip measured after 1 hr; type: ADME, organism-based
Method in brief: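 Mice received 5 mg/kg IP in 10% DMSO/10% Cremophor EL/30% PEG400/50% water. Kp is total brain concentration divided by total plasma concentration, taken at 1 h and 5 h post-dose.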

[19] = Ratio of free drug concentration in mouse brain to plasma at 5 mg/kg, ip measured after 1 hr; type: ADME, organism-based
Method in brief: (§4)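 Mice received 5 mg/kg IP in 10% DMSO/10% Cremophor EL/30% PEG400/50% water. Kp,uu is free brain over free plasma concentration at 1 h and 5 h. Free levels are corrected with unbound fractions measured in mouse plasma protein binding and in mouse brain homogenate binding.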

[20] = Ratio of free drug concentration in mouse brain to plasma at 5 mg/kg, ip measured after 5 hrs; type: ADME, organism-based; details: read-out: K(p,uu,brain); method in brief: as §4
[21] = target: D(2) dopamine receptor (Homo sapiens, UniProt P14416); assay: Displacement of [3H]N-methylspiperone from D2 receptor in HEK293 cell membrane assessed as inhibition constant; type: cell membranes; method in brief: as §2
Chain of D(2) dopamine receptor (P14416 whole entry): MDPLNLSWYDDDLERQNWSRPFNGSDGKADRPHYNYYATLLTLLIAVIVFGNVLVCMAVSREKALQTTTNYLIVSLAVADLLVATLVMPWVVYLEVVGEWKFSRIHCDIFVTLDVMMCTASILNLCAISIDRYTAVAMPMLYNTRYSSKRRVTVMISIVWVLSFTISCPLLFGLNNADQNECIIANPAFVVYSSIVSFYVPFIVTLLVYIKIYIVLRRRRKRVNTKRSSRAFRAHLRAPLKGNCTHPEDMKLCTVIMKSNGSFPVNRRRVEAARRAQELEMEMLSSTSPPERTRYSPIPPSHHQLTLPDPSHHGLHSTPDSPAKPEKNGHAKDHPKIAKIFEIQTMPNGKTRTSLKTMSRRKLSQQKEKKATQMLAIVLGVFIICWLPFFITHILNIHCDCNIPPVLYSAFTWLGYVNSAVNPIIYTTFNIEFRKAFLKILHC

[22] = target: D(3) dopamine receptor (Homo sapiens, UniProt P35462); assay: Displacement of [3H]N-methylspiperone from D3 receptor in HEK293 cell membrane assessed as inhibition constant; type: cell membranes; method in brief: as §2
Chain of D(3) dopamine receptor (P35462 whole entry): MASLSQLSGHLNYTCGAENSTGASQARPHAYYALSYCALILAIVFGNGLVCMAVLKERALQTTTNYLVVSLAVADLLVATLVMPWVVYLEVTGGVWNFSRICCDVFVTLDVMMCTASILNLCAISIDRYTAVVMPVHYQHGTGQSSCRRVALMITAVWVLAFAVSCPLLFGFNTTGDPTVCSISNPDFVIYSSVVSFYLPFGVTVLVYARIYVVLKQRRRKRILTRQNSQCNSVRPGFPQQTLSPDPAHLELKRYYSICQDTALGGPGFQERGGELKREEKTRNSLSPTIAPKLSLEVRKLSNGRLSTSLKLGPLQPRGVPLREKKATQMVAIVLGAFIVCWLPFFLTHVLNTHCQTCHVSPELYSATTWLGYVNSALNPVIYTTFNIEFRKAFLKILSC

[23] = Intrinsic clearance in human liver microsomes; type: ADME, Microsome; details: read-out: CLH
Method in brief: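 Intrinsic clearance measured in human liver microsomes. Hepatic clearance predicted from it with the well-stirred organ model, binding terms excluded.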

[24] = Plasma protein binding in mouse assessed as unbound fraction; type: ADME; method in brief: as §1
[25] = target: T3, D(4) dopamine receptor (Homo sapiens) (UniProt P21917); assay: Displacement of [3H]N-methylspiperone from D4 receptor in HEK293 cell membrane assessed as inhibition constant at 10 uM relative to control; type: cell membranes; parameters: scale not given: the % may be the effect or the level left
T3 sequence (whole entry): T2 sequence (P21917 whole entry)

[26] = target: T1, Sigma non-opioid intracellular receptor 1; assay: Displacement of [3H] Pentazocine from sigma 1 receptor in HEK293 cell membrane assessed as inhibition constant relative to control; type: cell membranes; parameters: scale not given: the % may be the effect or the level left; method in brief: as §2

T1 sequence (Q99720 whole entry): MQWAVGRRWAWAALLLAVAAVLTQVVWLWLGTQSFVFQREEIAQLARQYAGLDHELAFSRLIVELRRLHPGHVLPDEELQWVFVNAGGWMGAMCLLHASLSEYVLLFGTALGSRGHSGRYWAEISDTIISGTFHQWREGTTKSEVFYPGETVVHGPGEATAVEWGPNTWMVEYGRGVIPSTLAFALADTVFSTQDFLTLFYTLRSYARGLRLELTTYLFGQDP

Ki ([1]; read-out: Ki): 97 nM
Structure (SMILES): Cc1c(Cl)cccc1NC(=O)CN1CCC(OCc2ccc(Cl)c(F)c2)CC1

Ki ([1]; read-out: Ki): 52 nM
Structure (SMILES): Cc1cccc(CO[C@H]2CCCN(Cc3cc4ccc(Cl)cc4[nH]3)C2)n1

Ki ([1]; read-out: Ki): 35 nM
Structure (SMILES): FC(F)(F)Oc1cccc(CO[C@H]2CCCN(Cc3cn4ccccc4n3)C2)c1

Ki ([1]; read-out: Ki): 8.1 nM
Fu [2]: < 0.3%
Structure (SMILES): Fc1ccc(COC2CCN(Cc3cc4ccc(Cl)cc4[nH]3)CC2)cc1F

Ki ([1]; read-out: Ki): 14 nM
Ki [3]: 1700 nM
Ki [4]: 43 nM
Ki [5]: > 10000 nM
Structure (SMILES): Cc1c(Cl)cccc1NC(=O)CN1CCC2(CCCN2Cc2ccc(F)c(F)c2)C1 (stereo unspecified)

Ki ([1]; read-out: Ki): 8.3 nM
Ki [6]: 12 nM
Ki [4]: 166 nM
Ki [7]: > 10000 nM
Ki [5]: > 10000 nM
t1/2 [8]: 2.14 h
t1/2 [9]: 9.11 h
MRT [10]: 2.12 h
MRT [11]: 8.43 h
Tmax [12]: 0.28 h
Tmax [13]: 0.56 h
Cmax [14]: 527 ng/mL
Cmax [15]: 860 ng/mL
AUC [16]: 952 ng·h/mL
AUC(0-inf) [17]: 4560 ng·h/mL
Kp [18]: 2.78
K(p,uu,brain) [19]: 1.59
Kp uu at 5 h [20]: 6.44
Structure (SMILES): Fc1ccc(COC2CCN(Cc3ccc4[nH]cnc4c3)CC2)cc1F

Ki ([1]; read-out: Ki): 388 nM
Ki [3]: 169 nM
Structure (SMILES): Cc1csc(OC[C@@H]2CN(Cc3cc4ccc(Cl)cc4[nH]3)CCO2)n1

Ki ([1]; read-out: Ki): 5.5 nM
Ki ([1]; read-out: pKi (converted)): 5.37 nM
Ki [3]: 268 nM
Ki [4]: 23 nM
Ki [21]: > 10000 nM
Ki [22]: 118 nM
Ki [7]: > 10000 nM
Ki [5]: 2370 nM
Structure (SMILES): Fc1ccc(CN2CCCC23CCN(Cc2cc4ccc(Cl)cc4[nH]2)C3)cc1F (stereo unspecified)

Ki ([1]; read-out: Ki): 0.7 nM
CLint scaled [23]: 26.3 mL/min/kg
Fu [2]: 7%
Fu [24]: 6.5%
Structure (SMILES): Fc1cc(COC2CCN(Cc3ccc4[nH]ncc4c3)CC2)ccc1Cl

Ki ([1]; read-out: Ki): 37 nM
Activity [25]: 65%
Ki [4]: 239 nM
Fu [2]: 4.3%
Ki [5]: > 10000 nM
Fu [24]: 8.8%
Structure (SMILES): Cc1ccccc1CO[C@H]1CCCN(Cc2ccc3c(cnn3C)c2)C1

Ki [3]: 1560 nM
Activity [26]: 6%
Structure (SMILES): Cc1csc(OC[C@@H]2CN(Cc3cn4ccccc4n3)CCO2)n1

Activity [26]: 39%
Activity [25]: 23%
Structure (SMILES): Cc1cccc(CO[C@H]2CCCN(Cc3cn4ccccc4n3)C2)n1

Ki ([1]; read-out: Ki): 23 nM
Ki [3]: 28 nM
Structure (SMILES): Cn1ncc2cc(CN3CCO[C@H](COc4ccc(F)c(F)c4)C3)ccc21

Ki ([1]; read-out: Ki): 5.5 nM
Fu [2]: 1.3%
Fu [24]: 2.5%
Structure (SMILES): COc1ccc(CN2CCC[C@H](OCc3ccc(C)cc3)C2)cc1F

Ki ([1]; read-out: Ki): 490 nM
Ki [3]: 1210 nM
Structure (SMILES): Fc1cccc(CO[C@H]2CCCN(Cc3cn4ccccc4n3)C2)c1

Ki [4]: 73 nM
Ki [7]: > 10000 nM
Ki [5]: > 10000 nM
Structure (SMILES): FC(F)(F)c1cccc(COC2CCN(Cc3ccc4[nH]cnc4c3)CC2)c1
